Kir21 inh – blocks the mouse Kir2.1 inward-rectifier potassium channel; AID 1672; 310,000 compounds, 0.85% hits; B-score at 10 µM; HEK293-Kir2.1, FluxOR thallium flux fluorescence; active compounds read low; P35561;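 active = fluorescence ratio B-score at or below minus 3 SD of library scores, with starting-brightness B-score within 2 SD, cut at about -4.2 in these data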;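 note: channel flux triggered by added potassium and thallium sulfate stimulus; B-score of peak minus minimum fluorescence over baseline after thallium stimulus; more negative B-score means stronger Kir2.1 block with less thallium influx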
KCNK9 inh – human KCNK9 channel inhibition; 310,000 compounds, 1.2% hits; Q9NPC2; HEK293 KCNK9, FluxOR thallium flux fluorescence; active compounds read low; B-score at 10 µM;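 active = ratio B-score over 3 SD below the library mean, with starting fluorescence within 5 SD of its mean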;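 note: negative B-score means less thallium flux so channel inhibition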
KCNK3 block – human KCNK3 channel inhibition, primary screen. O14649. 340,000 compounds, 0.84% hits. CHO-KCNK3 thallium flux, FluxOR fluorescence; active compounds read low. AID 602410. B-score at 10 µM;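 active = B-score under library mean minus 4 SD, starting fluorescence ratio at most library mean plus 5 SD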;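 note: more negative B-score means stronger inhibition of thallium flux through KCNK3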
Target sequence (O14649 whole entry, looked up): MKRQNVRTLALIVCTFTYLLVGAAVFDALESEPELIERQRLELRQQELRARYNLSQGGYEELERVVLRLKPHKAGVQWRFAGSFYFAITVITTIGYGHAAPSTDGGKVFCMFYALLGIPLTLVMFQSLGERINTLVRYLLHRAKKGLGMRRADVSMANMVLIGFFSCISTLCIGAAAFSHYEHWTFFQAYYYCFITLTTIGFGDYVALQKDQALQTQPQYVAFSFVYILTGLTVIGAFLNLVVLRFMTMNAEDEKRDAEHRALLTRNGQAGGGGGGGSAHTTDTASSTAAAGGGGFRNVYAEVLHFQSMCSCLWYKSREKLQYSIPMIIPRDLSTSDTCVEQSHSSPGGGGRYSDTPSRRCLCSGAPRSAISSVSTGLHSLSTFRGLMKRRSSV
hERG protect – compounds protecting human hERG from proarrhythmic drug block; 310,000 compounds, 0.51% hits; activation (rescue from dofetilide block), less the hit threshold, % at 10 µM; CHO-hERG, FluxOR thallium flux, dofetilide IC70 present; Q12809;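 active = activation above the mean of controls blocked by dofetilide plus 5 SD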;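 note: thallium influx through hERG after potassium depolarization seen as dye fluorescence rise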
KCNQ1 inh – inhibitors of human KCNQ1 potassium channel; CHO-K1 KCNQ1, FluxOR thallium flux fluorescence; active compounds read high; B-score at 10 µM; 310,000 compounds, 1.3% hits;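 active = compounds whose thallium flux B-score, printed positive for inhibition, exceeds three library SD while starting fluorescence stays within three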;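 note: channel opened by potassium depolarization with thallium stimulus after 20 min compound exposure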
KCNQ1 act – human KCNQ1 channel potentiation or activation; P51787; CHO-K1 KCNQ1, thallium flux FluxOR fluorescence; active compounds read high; B-score at 10 µM; 310,000 compounds, 0.35% hits; AID 2648;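 active = fluorescence ratio B-score, a plate-corrected score, at least three library SD, with initial intensity B-score within 5 SD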
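Schedule – 37 °C overnight plating, 90-min dark dye load, 20-min compound pretreatment · System – stable KCNQ1 CHO-K1 line · Probe or stimulus – thallium- and potassium-containing depolarizing buffer · Measured by – kinetic FluxOR fluorescence, 10 s baseline plus 110 s post-stimulus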
* = called active by the depositor; i = inactive; x = no result given. Only some compounds are listed: those with a hit (about 3.8% of all), similar ones and a draw of the others.

SMILES | Kir21 inh | KCNK9 inh | KCNK3 block | hERG protect | KCNQ1 inh | KCNQ1 act
CC1(c2ccc([N+](=O)[O-])cc2)CC(C)(C)N(C(=O)c2ccccc2)c2ccccc21 (stereo not given) | 0.24 | i | x | -17.3 | 6* | i
COc1cc(/C=C/C(=O)OCC(=O)Nc2oc(C)c3c(C)n[nH]c(=O)c23)ccc1OC(F)F | 0.01 | i | i | -6.6 | i | i
O=C1C(Br)=C(c2ccccc2)C(c2ccccc2)=C1c1ccccc1 | x | x | i | x | x | x
Cc1cc(Cl)c2oc(C(=O)N3CCCCC3CCN3CCCC3=O)c(C)c2c1 (stereo not given) | -0.9 | i | i | -11.9 | i | i
N=c1oc2cc(O)ccc2cc1C(=O)Nc1ccc(Br)cc1 | 1.06 | i | i | -4.6 | 8* | i
C/C(=N\NC(=O)c1ccc(O)cc1)c1ccc2c(c1)Nc1ccccc1S2 | 0.74 | i | i | -15.7 | 6* | i
N#CC1=C(N)SC(N)=C(C#N)C1CCC1CCCCC1 | -5.2 | i | x | -29.6 | 9* | i
Cc1c(C(=O)NC2CCN(Cc3ccccc3)C2)oc2c(Cl)cccc12 (stereo not given) | -9.86* | i | i | -14.3 | i | i
O=C(NC12CC3CC(CC(C3)C1)C2)c1cc2nc(-c3ccco3)cc(C(F)(F)F)n2n1 | 0.61 | i | i | -3.3 | 6* | i
COc1ccc(OC)c(C2=NOC(C(=O)NCc3cccnc3)C2)c1 (stereo not given) | -1.11 | i | i | 0.3 | i | i
CCOc1ccc(S(=O)(=O)N2CCOCC2)cc1NS(=O)(=O)c1ccc(OC)c([N+](=O)[O-])c1 | 3.28 | i | i | -7.6 | i | i
CCN(CC(=O)NCc1cccs1)C(=O)c1ccc(N(C)S(=O)(=O)c2ccc(C)cc2)cc1 | x | x | i | x | x | x
O=C(Nc1cccc(S(=O)(=O)N2CCCCC2)c1)c1cc2ccccc2o1 | x | x | -11.2* | x | x | x
CN1CCN(S(=O)(=O)c2ccc(N(C)Cc3ccc(C(F)(F)F)cc3)c([N+](=O)[O-])c2)CC1 | x | x | i | x | x | x
CNC(C)C(=O)NC(C(=O)N1CCCC1C(=O)Nc1ccc2ncccc2c1)C(C)C (stereo not given) | x | x | i | x | x | x
O=C1/C(=C/Nc2ccc3c(c2)OCO3)CCc2ccccc21 | 0.12 | i | i | -12.6 | 6* | i
OC(COC(c1ccccc1)c1ccccc1)CN1CCCCC1 (stereo not given) | -1.94 | i | i | 6.4* | i | i
COc1ccc(C(C)=O)cc1COc1cccc2c1OC(C)(C)C2 | -5.01* | i | i | -9.8 | i | i
Cc1cccc(C)c1NC(=O)CCc1nnc2ccc(N3CCCC3)nn12 | -0.04 | i | i | -10.8 | i | i
CN(Cc1ccccc1F)C(=O)c1sccc1-c1ccccc1 | -11.8* | i | i | -12.1 | i | i
COc1ccc(/C=N\NC(=O)c2ccc(-c3ccccc3)cc2)cc1COC(C)=O | -0.87 | i | i | -10.6 | i | i
NNC(=S)NC1CCCCCCCCCCC1 | -2 | i | i | -18.4 | 8* | i
O=C(Nc1cccc2c1[nH]c1ccccc12)C(F)(F)F | 2.61 | i | i | -3.3 | 6* | i
CCC(C(=O)c1ccc(O)cc1)c1ccccc1 (stereo not given) | -5.04* | i | i | -5.3 | i | i
O=C(NC1CCCCC1)C(c1ccncc1)N(C(=O)c1csnn1)c1ccccc1 (stereo not given) | 1.92 | i | i | -3.8 | i | i
SMILES | Kir21 inh | KCNK9 inh | KCNK3 block | hERG protect | KCNQ1 inh | KCNQ1 act
Cn1cc(SCC(=O)N2CCOCC2)c2ccccc21 | 1.05 | i | i | -5.2 | i | i
CCOC(=O)c1ccc(NC(=S)Nc2ccc(C)cc2)cc1 | 0.79 | i | i | -15.7 | i | i
CCCc1sc(N)nc1-c1ccc(Cl)cc1 | -4.33* | i | i | -5.9 | i | i
CCOC(=O)C1=C(CC)Nc2ccccc2N=C1NC(=O)c1ccc(OC)c(S(=O)(=O)N2CCOCC2)c1 | x | x | i | x | x | x
CCC1Sc2ccc(S(=O)(=O)Nc3ccc(OC)cc3)cc2NC1=O (stereo not given) | -0.51 | i | i | -6.5 | i | i
CCC(C(=O)NCCC1=CCCCC1)c1ccccc1 (stereo not given) | -5.64* | i | i | -5.7 | i | i
S=C(NCc1ccc(Cl)cc1)NC1CCN(Cc2ccccc2)CC1 | -2.04 | i | i | -16.1 | i | i
CCCCc1n[nH]c(=S)n1Cc1ccc(Cl)cc1 | -0.89 | -10* | i | -4.0 | i | i
COc1ccc(/C=N/NC(=O)c2cc(-c3ccc(C)cc3C)nc3ccccc23)cc1COC(C)=O | -0.01 | i | -8.79* | -7.3 | i | i
CCc1ccc(C2C(C(=O)O)c3ccccc3C(=O)N2C)cc1 (stereo not given) | 0 | i | i | -2.5 | i | i
Cc1c(N=Nc2c(-c3ccc([N+](=O)[O-])cc3)[nH]n(C(N)=S)c2=O)cccc1[N+](=O)[O-] | x | x | i | x | x | x
c1ccc(C(c2ccccc2)N2CCN(c3ccc4ccccc4n3)CC2)cc1 | -1.33 | -7.76* | i | -10.0 | i | i
COCCN(CC(=O)Nc1cccc(S(=O)(=O)N2CCCC2)c1)Cc1nc2ccccc2c(=O)[nH]1 | x | x | i | x | x | x
CCOC(=O)c1nc(Nc2ccc(Nc3ccccc3)cc2)c2ccccc2n1 | 1.11 | -7.59* | i | -16.4 | i | i
CCOC(=O)/C(C#N)=C\c1cc(OC)c(OC)cc1[N+](=O)[O-] | 1 | i | i | -6.5 | i | i
Cc1nnc(SCC(=O)N2CCC(c3noc4ccc(F)cc34)CC2)s1 | 0.48 | i | i | -11.2 | i | i
O=C(COc1ccc(S(=O)(=O)N2CCOCC2)cc1)NCCN1CCOCC1 | -0.66 | i | i | -4.0 | i | i
O=C1ON=C(c2ccc(Cl)c([N+](=O)[O-])c2)/C1=C/c1cccc([N+](=O)[O-])c1O | x | x | i | x | x | x
C[C@H]1CC[C@H]2C(=O)N3[C@H](c4ccccc4Br)[C@@H](C)CC[C@H]3C(=O)N2[C@@H]1c1ccccc1Br | -0.12 | -9.59* | x | -9.9 | i | i
Cc1cccc(N(CC(=O)NCCc2ccccc2)C(=O)CCC(=O)Nc2ccccn2)c1C | -0.3 | i | i | -11.9 | i | i
CCOC(=O)c1ccc(NC(=O)COc2ccc(CNCCO)cc2OCC)cc1 | 1.48 | i | i | -6.5 | i | i
CC(NC(=O)CCN1C(=O)c2ccccc2C1=O)c1ccc2c(c1)CCCC2 (stereo not given) | -4.21* | i | i | -1.4 | i | i
